CFTR F508del cor: CFTR F508del correction in bronchial cells; activity (quench increase), % at 7.58 µM; CFBE cells, YFP halide quenching; stimulated with forskolin plus potentiator P3; % fluorescence drop versus neutral controls; actives 0.36% (n = 350,000);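 active = mean added fluorescence quench of at least 8% versus neutral control, with both replicates also reaching 8%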;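 note: cells transiently co-express mutant CFTR-F508del with the halide-sensitive YFP; corrector assay measuring rescue of mutant channel to the surface after 24 h compound exposure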
S100A4 MyoIIA: blocks human S100A4 binding to myosin IIA peptide; P26447; AID 652163; actives 0.14% (n = 360,000); S100A4/TAMRA-MyoIIA peptide fluorescence polarization; inhibition, % at 10.7 µM;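 active = mean inhibition of at least 70% across replicates, with every replicate also reaching that level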
Target sequence (P26447 whole entry, looked up): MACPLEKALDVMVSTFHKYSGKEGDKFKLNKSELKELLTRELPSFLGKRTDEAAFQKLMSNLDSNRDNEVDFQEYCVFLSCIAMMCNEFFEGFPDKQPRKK
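Material: human S100A4 monomer with TAMRA-labelled myosin IIA peptide; buffer or medium: HEPES pH 7.2 with CaCl2, KCl, NaCl, DTT, Triton; compound dosing: one concentration per compound; schedule: 5 min incubation before reading; benchmarks: neutral control DMSO, positive control TFP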
ERAP1 inh: inhibitors of human ERAP1 aminopeptidase | Q9NZ08 | recombinant ERAP1, Leu-AMC fluorescence, 60 min | inhibition, % at 10.7 µM | actives 0.15% (n = 340,000) | AID 652197;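 active = mean replicate inhibition of at least 30%, or all replicates individually reaching that 30% level; inactive = mean below 30% and not every replicate reaching it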
SIRT5 inh: sirtuin-5 (human) deacylase inhibition; Q9NXA8; Purified SirT5, succinyl-peptide AMC, trypsin-coupled fluorescence; inhibition, % at 15 µM; actives 1.1% (n = 330,000); in the data active = inhibition above about 15%
Target sequence (Q9NXA8 whole entry, looked up): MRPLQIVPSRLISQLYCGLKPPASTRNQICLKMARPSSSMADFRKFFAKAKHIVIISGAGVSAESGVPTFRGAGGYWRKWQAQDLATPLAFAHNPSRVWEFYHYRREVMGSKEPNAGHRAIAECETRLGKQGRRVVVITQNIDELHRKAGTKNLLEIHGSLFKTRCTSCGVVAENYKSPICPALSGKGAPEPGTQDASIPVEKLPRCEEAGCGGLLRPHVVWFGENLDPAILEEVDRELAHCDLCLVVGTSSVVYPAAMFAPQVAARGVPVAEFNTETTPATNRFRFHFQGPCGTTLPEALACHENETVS
rRNA inh HTS: inhibits bacterial ribosomal RNA function over humanized ribosomes | E. coli WT GFP vs humanized-ribosome RFP mutants, fluorescence, 24 h; stronger effect = lower value; DMSO median 0, no signal -100 | GFP signal change (wild-type ribosome), % (test concentration not listed) | actives 1.6% (n = 350,000);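 active = significant combined selectivity score with lowered wild-type GFP, culture density cut under 30%, mutant RFP and density less affected; inactive = any of these conditions unmet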
Large screens that a line does not name were inactive; ! = not active in a repeat. Compounds with a hit are over-represented: about 3.1% of the library has one in this group of screens.

O=C(C[C@@H]1CC[C@@H]2[C@H](COC[C@@H](O)CN2CC2CC2)O1)NCC1CC1	none
CO[C@@H]1CN(C)C(=O)c2ccc(NC(=O)c3nc4ccccc4s3)cc2OC[C@@H](C)N(Cc2cccnc2)C[C@H]1C	SIRT5 inh 102.5 (no result: S100A4 MyoIIA, ERAP1 inh)
Cc1ccc(C)c(-c2csc(N/N=C/c3ccco3)n2)c1	none (no result: CFTR F508del cor)
Oc1ccc(Br)cc1-c1ccnn1-c1ccccc1	rRNA inh HTS -39
O=C(O)c1ccc(CSc2nc3ccc(NC(=O)c4ccccc4C(=O)O)cc3s2)cc1	SIRT5 inh 17
COc1ccccc1S(=O)(=O)N1CCN(S(=O)(=O)c2ccccc2C#N)CC1	SIRT5 inh 91
COc1ccccc1NC(=O)CN1CCSc2ccccc21	rRNA inh HTS -21
CCN(CC)c1ccc(/C=N/N2CCN(Cc3ccc(C)cc3)CC2)c(O)c1	SIRT5 inh 20
O=C(CC1C(=O)NCCN1C(=O)Nc1ccccc1)Nc1cc(Cl)ccc1Cl (stereo unspecified)	rRNA inh HTS -25
C=CC(=O)N(CCC)C(c1ccccc1)c1ccccc1OC (stereo unspecified)	SIRT5 inh 21
C[C@@H]1CCCCO[C@H](CN(C)Cc2ccc(C(F)(F)F)cc2)[C@@H](C)CN([C@@H](C)CO)C(=O)c2cc(NS(=O)(=O)c3cccs3)ccc2O1	SIRT5 inh 17
CCOc1ccc(S(=O)(=O)NN2Cc3ccccc3C2=N)cc1	SIRT5 inh 18
COCC(=O)N(C)C[C@@H]1Oc2ncc(C#C[C@H](C)O)cc2C(=O)N([C@H](C)CO)C[C@H]1C	none
CCOC(=O)C(C)Oc1cc(Cl)c(C=O)cc1OC (stereo unspecified)	SIRT5 inh 16
CCN1C(=O)[C@H]2[C@@H](c3ccccc3)N[C@]3(CCCN(Cc4ccccc4)C3=O)[C@H]2C1=O	SIRT5 inh 23.6
CC(NC(=O)CSc1nc2ccc(N)cc2s1)c1ccccc1 (stereo unspecified)	none (no result: rRNA inh HTS)
Cc1ccc(-c2nn(-c3ccccc3)cc2C=C2SC(=S)N(CCS(=O)(=O)O)C2=O)cc1	SIRT5 inh 55
O=C(c1ccccc1F)N1C[C@H]2[C@@H](c3ccccc31)[C@@H](CO)N2CC1CCCCC1	SIRT5 inh 27
Cc1ccc(S(=O)(=O)N(C)C[C@H]2OCCCC[C@H](C)Oc3ccc(NC(=O)c4ccccc4)cc3C(=O)N([C@H](C)CO)C[C@@H]2C)cc1	none
C[C@H](CO)N1C[C@H](C)[C@@H](CN(C)Cc2cccc(C(=O)O)c2)Oc2ncc(C#C[C@@H](C)O)cc2C1=O	none
O=C(NN=Cc1cc(Br)c(O)c(Br)c1)c1ccccc1NS(=O)(=O)c1cccs1	rRNA inh HTS -24.8
Cc1cccc(C)c1NC(=O)N1CC=CCC1	none
C[C@@H]1CCCCO[C@H](CN(C)Cc2ccc(C(=O)O)cc2)[C@H](C)CN([C@H](C)CO)C(=O)c2cc(NC(=O)Nc3ccccc3)ccc2O1	none
CCN(CC)c1ccc(/C=N/N2CCN(Cc3ccccc3Cl)CC2)c(O)c1	none
Cc1ccc(S(=O)(=O)Nc2ccc3c(c2)C(=O)N([C@@H](C)CO)C[C@H](C)[C@H](CN(C)S(=O)(=O)c2ccccc2)OCCCC[C@H](C)O3)cc1	none
CC(=O)OCC(C)n1[nH]c2ccccc2c1=O (stereo unspecified)	SIRT5 inh 39.6
O=C(N/N=C/c1cc2c3c(c1O)CCCN3CCC2)c1ccccc1O	CFTR F508del cor 8.3
O=C(NN=Cc1ccc(F)cc1)c1ccccc1NS(=O)(=O)c1cccs1	none
C[C@H]1CN([C@@H](C)CO)C(=O)c2cccc(NS(=O)(=O)c3cccs3)c2O[C@@H]1CN(C)Cc1ccc(C(=O)Nc2ccccc2N)cc1	none
COC(=O)[C@H]1[C@H](CO)[C@H]2Cn3c(cccc3=O)[C@H]2N1CC1CCOCC1	none (no result: CFTR F508del cor)
C[C@@H]1CN([C@H](C)CO)C(=O)c2cccc(NS(C)(=O)=O)c2O[C@H]1CN(C)S(=O)(=O)c1cccs1	none
Cc1cc(NC(=S)Nc2ccccc2)ccc1Br	none
CCOc1cc(/C=C2/SC(=S)NC2=O)ccc1OC(=O)c1ccco1	none (no result: CFTR F508del cor)
COC(=O)CCC(=O)Nc1nc(-c2ccccc2)cs1	none
O=C(Nc1ccccc1F)Nc1ccccc1N1CCCCC1	rRNA inh HTS -31 (no result: CFTR F508del cor)
COc1ccc(C(CNC(=O)c2ccc(Cl)c(S(=O)(=O)N3CCCC3)c2)N2CCCC2)cc1 (stereo unspecified)	none
CCc1ccc(C(=O)COC(=O)CNC(=O)c2ccc(Br)o2)cc1	rRNA inh HTS -22
O=C1CC[C@@H](O)CCN1CC[C@H](Sc1ccccc1)c1ccccc1	rRNA inh HTS -31
Cc1ccc(CCNC(=O)c2cc(-c3ccncc3)nc3ccc(S(=O)(=O)N4CCOCC4)cc23)cc1	S100A4 MyoIIA 148.5
CCCn1c(CN2CCN(C(=O)OCC)CC2)nc2cc(NC(C)=O)ccc21	SIRT5 inh 17
COCCN(CC(=O)Nc1cccc(C)c1C)C(=O)CN1C(=O)NC2(CCCCC2)C1=O	ERAP1 inh 45
C[C@@H]1CN([C@@H](C)CO)C(=O)Cc2cc(N(C)C)ccc2O[C@@H]1CN(C)Cc1ccccc1	CFTR F508del cor 10.3
CC1=C(C(=O)OC2CCCC2)C(c2coc3ccccc3c2=O)C2=C(CC(C)(C)CC2=O)N1 (stereo unspecified)	rRNA inh HTS -21.7
CCCCCc1cc(=O)oc2c(C(CCN3CCCC(C)C3)c3ccc(OC)cc3)c(OC)cc(OC)c12 (stereo unspecified)	rRNA inh HTS -37 (no result: SIRT5 inh)
CCCCOc1ccc(/C=C/C(=O)OCC(=O)c2c(N)n(C)c(=O)n(C)c2=O)cc1OCC	none
Cc1cccc(NC(=O)CN2C(=O)NC3(CCCCCCC3)C2=O)c1C	none (no result: SIRT5 inh)
C[C@H](CO)N1C[C@H](C)[C@@H](CN(C)C(=O)Nc2ccc(F)cc2)Oc2ccc(NC(=O)NC3CCCCC3)cc2CC1=O	none
C[C@H]1CN([C@@H](C)CO)C(=O)Cc2cc(NC(=O)Nc3cccc4ccccc34)ccc2O[C@@H]1CN(C)C(=O)Nc1ccccc1	none
COc1ccc(N2CCN(c3ccc(N4C(=O)CC(C)C4=O)cc3[N+](=O)[O-])CC2)cc1 (stereo unspecified)	rRNA inh HTS -28.9 (no result: ERAP1 inh)
CO[C@H]1CN(C)C(=O)c2cc(NC(=O)C3CCC3)ccc2OC[C@H](C)N(CC2CCCCC2)C[C@H]1C	none
COc1cc(OC)cc(C(=O)NCc2ccc(-n3cccc3)cc2)c1	none
C[C@H](CO)N1C[C@H](C)[C@@H](CN(C)Cc2ccc(Cl)c(Cl)c2)Oc2ccc(NC(=O)C3CC3)cc2CC1=O	none
COc1ccc(S(=O)(=O)Nc2ccc3c(c2)C(=O)N([C@H](C)CO)C[C@@H](C)[C@H](CN(C)CC2CC2)O3)cc1	none

Screening results: PubChem BioAssay, Broad Institute
